Bioassay records from PubChem BioAssay.
In the library only some 2.5% were active in any assay of this set; here they are far more common.
SENP7 inh: SENP7 protease inhibitors, primary screen, biochemical, luminescence, uHTS; recombinant SENP7, Z-RLRGG-aminoluciferin luminescence, 40 min; inhibition, % at 5 µM; 330,000 compounds, 1.5% hits; AID 434973, 2010;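 active = inhibition above about 50% at the single test dose, limit read from the data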
Target sequence (Q9BQF6 706-1050 limits assumed): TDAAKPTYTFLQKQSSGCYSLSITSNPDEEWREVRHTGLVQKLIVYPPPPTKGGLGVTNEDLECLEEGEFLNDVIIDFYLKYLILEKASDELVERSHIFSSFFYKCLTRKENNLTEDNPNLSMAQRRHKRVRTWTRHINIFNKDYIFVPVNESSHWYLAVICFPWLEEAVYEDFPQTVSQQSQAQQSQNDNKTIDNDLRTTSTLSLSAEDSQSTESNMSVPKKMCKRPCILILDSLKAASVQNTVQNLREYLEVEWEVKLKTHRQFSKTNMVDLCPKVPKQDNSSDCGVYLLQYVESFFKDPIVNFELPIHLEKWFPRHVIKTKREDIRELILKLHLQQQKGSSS
SENP8 block-1: SENP8 protease inhibitors, primary screen, biochemical, luminescence; inhibition, % at 10 µM; 330,000 compounds, 1.2% hits; AID 2540, 2010; purified SENP8, Z-RLRGG-aminoluciferin cleavage; Sentrin-specific protease 8 (Homo sapiens), Q96LD8; in the data active = inhibition above about 50%
SENP6 block: SENP6 protease inhibitors, primary screen, biochemical, luminescence, uHTS. Sentrin-specific protease 6 (Homo sapiens), Q9GZR1. Recombinant SENP6 catalytic domain, aminoluciferin luminescence. inhibition, % at 10 µM. 330,000 compounds, 1.8% hits. AID 2599, 2010;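 active = inhibition above about 50% at the single tested dose, limit read from the data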
SENP1 FRET inh: human SENP1 catalytic domain inhibitors, primary screen, biochemical, FRET, uHTS | Sentrin-specific protease 1 (Homo sapiens), Q9P0U3 | recombinant SENP1 catalytic domain, CyPet-SUMO1-YPet FRET cleavage | inhibition, % at 10 µM | 360,000 compounds, 0.21% hits;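 active = inhibition at least 30% at 10 µM, raw YFP signal under a set limit, fluorescence ratio 0.5 to 1.5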
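material = recombinant human SENP1 catalytic domain, His6-tagged | quantity = 20 pM enzyme | reagent = 25 nM SUMO1 FRET substrate | compound dosing = 10 µM single point, 0.5% DMSO | timing = 50 min enzyme reaction, room temperature, light-protected | detection = FRET, CFP and YFP emission | control set = no-enzyme low, enzyme-DMSO high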
SENP8 block-2: human SENP8 protease inhibitors, primary screen, biochemical, fluorescence, Nedd8 protein substrate, uHTS; inhibition, % at 20 µM; Sentrin-specific protease 8 (Homo sapiens), Q96LD8; recombinant SENP8; 360,000 compounds, 0.64% hits; in the data active = inhibition mostly above about 40%, no sharp cut-off; inactive = mostly below about 27%
SENP8 confirm: SENP8 protease inhibitors, retest, confirmation, biochemical, luminescence, single concentration; shares compounds with SENP7 inh; Recombinant SENP8, Z-RLRGG-aminoluciferin luminescence, 60 min; inhibition, % at 12.5 µM; 6,200 compounds, 40% hits; AID 488912, 2010;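 active = mean inhibition across replicates above about 50%, limit read from the data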
SENP6 conf: SENP6 protease inhibitors, confirmation, biochemical, luminescence, single concentration; shares compounds with SENP7 inh; recombinant SENP6, Z-RLRGG-aminoluciferin luminescence; inhibition, % at 12.5 µM; 6,200 compounds, 58% hits; AID 488915, 2010
SENP7 conf: SENP7 protease inhibitors, retest, confirmation, biochemical, luminescence, single concentration; AID 488917, 2010; inhibition, % at 12.5 µM; recombinant SENP7, Z-RLRGG-aminoluciferin luminescence, 40 min; shares compounds with SENP7 inh; 6,200 compounds, 69% hits
Casp3 SENP sel: caspase-3 protease inhibitors, confirmation, selectivity assay for SENP inhibitor project, biochemical, single concentration; 6,200 compounds, 60% hits; purified caspase-3, Z-DEVD-aminoluciferin luminescence, 60 min; shares compounds with SENP7 inh; inhibition, % at 12.5 µM;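 active = mean inhibition above about 50%, limit read from the data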
SENP luc ctr: counter-screen for SENP inhibitors: luminescence interference | shares compounds with SENP7 inh | Pre-incubated SENP8/Z-RLRGG-aminoluciferin, luciferase luminescence interference | inhibition, % at 12.5 µM | 6,200 compounds, 39% hits | AID 488919;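 active = mean inhibition above about 50% when retested at one dose, limit read from the data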
Numbers stand for hits; n = inactive; x = not tested or not shown.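 Rule for the calls, unless noted: active = mean inhibition above about 50% in the one-dose retest (limit read from the data); inactive = the rest.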

SMILES	SENP7 inh	SENP8 block-1	SENP6 block	SENP1 FRET inh	SENP8 block-2	SENP8 confirm	SENP6 conf	SENP7 conf	Casp3 SENP sel	SENP luc ctr
CCN1C(=O)/C(=C/C=C2/Sc3ccccc3N2CCO)SC1=S	n	n	n	n	n	x	x	x	x	x
CCc1nc2ccc(C(=O)NCc3ccccc3OC)cn2c1N(CC)CCOC	x	x	x	n	n	x	x	x	x	x
COc1ccc(-n2cc(C(=O)c3ccccc3O)cn2)cc1	100	94	95	n	n	96	98	102	96	95
COc1ccccc1NC(=O)CCSc1ccc(C)cc1	n	n	50.7	n	n	n	n	63.4	n	n
O=C(Nc1cccc(Cl)c1)N1CCc2ccccc2C1	n	n	51	n	n	n	n	78	n	n
CCOC(=O)/C=C/c1ccc2oc3ccccc3c(=O)c2c1	92	83	94	n	n	n	n	60	n	n
Oc1ccccc1C1=Nc2nc3ccccc3n2C(c2ccccc2)C1 (stereo not given)	71	59	79	n	n	n	n	n	n	n
Cc1ccc(NC(=O)c2cc(S(=O)(=O)N3CCCC3)cn2C)cc1C	n	n	n	n	n	x	x	x	x	x
CCCCNC(=O)C1(C)CCCCCN1Cc1cc2ccccc2o1 (stereo not given)	x	x	x	n	n	x	x	x	x	x
CCC(=O)Nc1ccc(NC(=O)c2cc3ccccc3o2)c(OC)c1	n	n	n	n	n	x	x	x	x	x
O=c1c2ccccc2cnn1-c1ccc(Br)cc1	66	n	58	n	n	n	n	67	67	n
COc1ccc(C(=O)Nc2ccc3nc(C)sc3c2)cc1OC	73	n	n	n	n	57	57	87	80	71
CC1CCC2C(=O)N(c3ccc(NC4CCCCC4)c([N+](=O)[O-])c3)C(=O)C2C1 (stereo not given)	n	n	n	n	n	x	x	x	x	x
Cc1ccc(S(=O)(=O)N(C)C)cc1-n1c(SCC(=O)Nc2ccccc2)nc2ccccc2c1=O	n	n	50.1	n	n	n	n	n	n	n
Cc1ccc(S(=O)(=O)N2C[C@H]3n4c(=O)ccc(=O)n4C[C@H](OC(=O)NCc4ccccc4F)[C@@]3(O)C2)cc1	x	x	x	n	n	x	x	x	x	x
CC(C)N=C(NS(=O)(=O)c1ccccc1)C(Cl)(Cl)Cl	n	n	n	n	n	x	x	x	x	x
Cc1cc(NC(=O)c2ccoc2C)ccc1Br	97	97	100	n	n	98	99	102	95	96
COc1ccccc1C(=O)NC(=O)Nc1c(C)cc(C)cc1C	n	n	n	n	n	x	x	x	x	x
Cc1cccc(/C=C2\CCC(=C3SCCCS3)C2=O)c1	92	93	91	n	n	n	n	n	n	n
Cc1ccc(-c2nnc(-c3ccccc3)o2)cc1	93	82	92	n	n	n	80	96	86	54
Cc1ccc2oc(-c3ccco3)nc2c1	54.7	n	66.4	n	n	n	n	75.6	n	n
O=C(Cc1ccccc1F)Nc1cc(S(=O)(=O)N2CCCCC2)ccc1N1CCOCC1	x	x	x	n	n	x	x	x	x	x
COc1ccc(NC(=O)c2cc3ccccn3n2)cc1	69.1	58.1	70.6	n	n	76.9	74.8	93.8	87.8	79.4
